Results from ChEMBL document CHEMBL5058577, “EUbOPEN Chemogenomics Library 2 (Multiplex)” (2022).

Tested on: HEK-293T
Test: Multiplex assay against HEK293T
Format: toxicity, cell-based
Settings: human
Procedure, shortened: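 Phenotypes for tubulin, mitochondrial mass and membrane permeability are expressed as per cents of healthy-nucleus cells. Cells were stained live at seeding with Hoechst33342, BioTracker Green Microtubule Cytoskeleton Dye, MitoTracker Red and Annexin V Alexa Fluor 680, then imaged after compound addition on a CQ1 microscope at 37°C and 5% CO2. Machine-learning gating in CellPathfinder separated Hoechst high-intensity objects from normal cells, divided normal cells by nuclear state (healthy, pyknosed, fragmented) and divided pyknosed cells into mitotic or apoptotic.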

[1] = 12 h, 1 µM, compound concentration 1 uM, replicate 1
[2] = 12 h, 1 µM, compound concentration 1 uM, replicate 2
[3] = 12 h, 10 µM, compound concentration 10 uM, replicate 1
[4] = 12 h, 10 µM, compound concentration 10 uM, replicate 2
[5] = 24 h, 1 µM, compound concentration 1 uM, replicate 1
[6] = 24 h, 1 µM, compound concentration 1 uM, replicate 2
[7] = 24 h, 10 µM, compound concentration 10 uM, replicate 1
[8] = 24 h, 10 µM, compound concentration 10 uM, replicate 2
[9] = 48 h, 1 µM, compound concentration 1 uM, replicate 1
[10] = 48 h, 1 µM, compound concentration 1 uM, replicate 2
[11] = 48 h, 10 µM, compound concentration 10 uM, replicate 1
[12] = 48 h, 10 µM, compound concentration 10 uM, replicate 2

O=C1COc2nccc(-c3ccccc3F)c2CN1Cc1cc(C(F)(F)F)cc(C(F)(F)F)c1
Population Apoptotic (%) [1]: 31% | Population Fragmented Nuclei (%) [1]: 8% | Population Healthy Nuclei (%) [1]: 80% | Population Hoechst High Intensity Objects (%) [1]: 5% | Population Membrane Permeable-Phenotype (%) [1]: 0% | Population Mitochondria Different-Phenotype (%) [1]: 41% | Population Mitotic Cells (%) [1]: 68% | Population Normal (%) [1]: 94% | Population Pyknosed Nuclei (%) [1]: 10% | Population Tubulin-Different-Phenotype (%) [1]: 27% | Total Cell Count [1]: 397 | Population Apoptotic (%) [2]: 51% | Population Fragmented Nuclei (%) [2]: 4% | Population Healthy Nuclei (%) [2]: 83% | Population Hoechst High Intensity Objects (%) [2]: 10% | Population Mitochondria Different-Phenotype (%) [2]: 67% | Population Mitotic Cells (%) [2]: 48% | Population Normal (%) [2]: 89% | Population Pyknosed Nuclei (%) [2]: 11% | Population Tubulin-Different-Phenotype (%) [2]: 20% | Total Cell Count [2]: 333 | Population Apoptotic (%) [3]: 38% | Population Fragmented Nuclei (%) [3]: 10% | Population Healthy Nuclei (%) [3]: 76% | Population Hoechst High Intensity Objects (%) [3]: 9% | Population Membrane Permeable-Phenotype (%) [3]: 0% | Population Mitochondria Different-Phenotype (%) [3]: 67% | Population Mitotic Cells (%) [3]: 61% | Population Normal (%) [3]: 90% | Population Pyknosed Nuclei (%) [3]: 13% | Population Tubulin-Different-Phenotype (%) [3]: 68% | Total Cell Count [3]: 475 | Population Apoptotic (%) [4]: 57% | Population Fragmented Nuclei (%) [4]: 8% | Population Healthy Nuclei (%) [4]: 79% | Population Hoechst High Intensity Objects (%) [4]: 5% | Population Mitochondria Different-Phenotype (%) [4]: 76% | Population Mitotic Cells (%) [4]: 42% | Population Normal (%) [4]: 94% | Population Pyknosed Nuclei (%) [4]: 12% | Population Tubulin-Different-Phenotype (%) [4]: 39% | Total Cell Count [4]: 382 | Population Apoptotic (%) [5]: 21% | Population Fragmented Nuclei (%) [5]: 8% | Population Healthy Nuclei (%) [5]: 84% | Population Hoechst High Intensity Objects (%) [5]: 3% | Population Membrane Permeable-Phenotype (%) [5]: 0% | Population Mitochondria Different-Phenotype (%) [5]: 32% | Population Mitotic Cells (%) [5]: 78% | Population Normal (%) [5]: 96% | Population Pyknosed Nuclei (%) [5]: 7% | Population Tubulin-Different-Phenotype (%) [5]: 23% | Total Cell Count [5]: 517 | Population Apoptotic (%) [6]: 59% | Population Fragmented Nuclei (%) [6]: 5% | Population Healthy Nuclei (%) [6]: 87% | Population Hoechst High Intensity Objects (%) [6]: 8% | Population Mitochondria Different-Phenotype (%) [6]: 39% | Population Mitotic Cells (%) [6]: 40% | Population Normal (%) [6]: 91% | Population Pyknosed Nuclei (%) [6]: 6% | Population Tubulin-Different-Phenotype (%) [6]: 12% | Total Cell Count [6]: 428 | Population Apoptotic (%) [7]: 52% | Population Fragmented Nuclei (%) [7]: 10% | Population Healthy Nuclei (%) [7]: 76% | Population Hoechst High Intensity Objects (%) [7]: 5% | Population Membrane Permeable-Phenotype (%) [7]: 0% | Population Mitochondria Different-Phenotype (%) [7]: 71% | Population Mitotic Cells (%) [7]: 47% | Population Normal (%) [7]: 94% | Population Pyknosed Nuclei (%) [7]: 13% | Population Tubulin-Different-Phenotype (%) [7]: 68% | Total Cell Count [7]: 520 | Population Apoptotic (%) [8]: 36% | Population Fragmented Nuclei (%) [8]: 7% | Population Healthy Nuclei (%) [8]: 79% | Population Mitochondria Different-Phenotype (%) [8]: 72% | Population Mitotic Cells (%) [8]: 63% | Population Pyknosed Nuclei (%) [8]: 12% | Population Tubulin-Different-Phenotype (%) [8]: 44% | Total Cell Count [8]: 492 | Population Apoptotic (%) [9]: 27% | Population Fragmented Nuclei (%) [9]: 13% | Population Healthy Nuclei (%) [9]: 80% | Population Hoechst High Intensity Objects (%) [9]: 2% | Population Membrane Permeable-Phenotype (%) [9]: 0% | Population Mitochondria Different-Phenotype (%) [9]: 29% | Population Mitotic Cells (%) [9]: 72% | Population Normal (%) [9]: 97% | Population Pyknosed Nuclei (%) [9]: 6% | Population Tubulin-Different-Phenotype (%) [9]: 14% | Total Cell Count [9]: 743 | Population Apoptotic (%) [10]: 38% | Population Fragmented Nuclei (%) [10]: 9% | Population Healthy Nuclei (%) [10]: 81% | Population Hoechst High Intensity Objects (%) [10]: 4% | Population Mitochondria Different-Phenotype (%) [10]: 23% | Population Mitotic Cells (%) [10]: 61% | Population Normal (%) [10]: 95% | Population Pyknosed Nuclei (%) [10]: 8% | Population Tubulin-Different-Phenotype (%) [10]: 12% | Total Cell Count [10]: 574 | Population Apoptotic (%) [11]: 44% | Population Fragmented Nuclei (%) [11]: 13% | Population Healthy Nuclei (%) [11]: 75% | Population Hoechst High Intensity Objects (%) [11]: 3% | Population Membrane Permeable-Phenotype (%) [11]: 0% | Population Mitochondria Different-Phenotype (%) [11]: 63% | Population Mitotic Cells (%) [11]: 55% | Population Normal (%) [11]: 96% | Population Pyknosed Nuclei (%) [11]: 11% | Population Tubulin-Different-Phenotype (%) [11]: 46% | Total Cell Count [11]: 713 | Population Apoptotic (%) [12]: 56% | Population Fragmented Nuclei (%) [12]: 11% | Population Healthy Nuclei (%) [12]: 80% | Population Hoechst High Intensity Objects (%) [12]: 2% | Population Mitochondria Different-Phenotype (%) [12]: 51% | Population Mitotic Cells (%) [12]: 43% | Population Normal (%) [12]: 97% | Population Pyknosed Nuclei (%) [12]: 7% | Population Tubulin-Different-Phenotype (%) [12]: 25% | Total Cell Count [12]: 669
